# Data taken from ChEMBL document CHEMBL1629439, “High-throughput identification of antibacterials against methicillin-resistant Staphylococcus aureus (MRSA) and the transglycosylase” (Bioorg Med Chem, 2010).
# Assays:
# [1] = test system: Stenotrophomonas maltophilia; assay: Antimicrobial activity against Stenotrophomonas maltophilia ATCC 13637 after 18 to 24 hrs by alamar blue assay; assay type: functional; conditions: Stenotrophomonas maltophilia, ATCC 13637; read-out: MIC
# How it was run: (§1)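 Broth microdilution per NCCLS in Mueller-Hinton broth, 8-point twofold dilutions, 384-well format. Exponential-phase cells at 5 × 10^5 cells/ml incubated with compound 18–24 h at 37 °C, then 20% Alamar blue added and fluorescence read. MIC90 taken as the lowest concentration preventing at least 90% bacterial growth.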
# [2] = test system: Bacillus subtilis; assay: Antimicrobial activity against Bacillus subtilis ATCC 23857 after 18 to 24 hrs by alamar blue assay; assay type: functional; how it was run: as §1
# [3] = Inhibition of transglycosylase assessed as inhibition of NBD- labelled lipid II polymerization
# How it was run: (§2)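 100 µM NBD-labelled lipid II incubated 30 min with full-length PBP (EC, SA or Mtb) and 10 ng/µl N-acetylmuramidase in 50 mM Tris-HCl pH 8.0, 10 mM MgCl2, 0.1% Triton X-100, 10% DMSO, 15% MeOH. Supernatant run on anion-exchange HPLC with 20 mM–0.5 M ammonium acetate gradient. Inhibition calculated from substrate peak-area percentage. IC50 determined. S. aureus strains share one SA enzyme.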
# [4] = test system: Staphylococcus aureus; assay: Antimicrobial activity against oxacillin- and methicillin-resistant Staphylococcus aureus isolate Sa-OXA-R2 after 18 to 24 hrs by alamar blue assay; assay type: functional
# How it was run: (§3)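 Broth microdilution per NCCLS standard, Mueller-Hinton broth, 8-point twofold dilutions; exponentially growing cells at 5 10^5 cells/ml with compound, 18–24 h at 37 C; 20% Alamar blue added, fluorescence read; MIC90 taken as lowest concentration preventing at least 90% growth.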
# [5] = test system: Staphylococcus aureus; assay: Antimicrobial activity against Staphylococcus aureus ATCC 29213 after 18 to 24 hrs by alamar blue assay
# [6] = test system: Acinetobacter baumannii; assay: Antimicrobial activity against Acinetobacter baumannii ATCC 49139 after 18 to 24 hrs by alamar blue assay; assay type: functional; conditions: Acinetobacter baumannii, ATCC 49139; read-out: MIC; how it was run: as §1
# [7] = test system: Mycolicibacterium smegmatis; assay: Antimicrobial activity against Mycobacterium smegmatis BCRC 11565 after 18 to 24 hrs by alamar blue assay; assay type: functional; conditions: Mycolicibacterium smegmatis, BCRC 11565; read-out: MIC; how it was run: as §1
# [8] = Displacement of fluorescein-labeled moenomycin from transglycosylase at 100 uM after 30 mins by fluorescence anisotropy binding assay
# [9] = test system: Staphylococcus aureus; assay: Antimicrobial activity against methicillin-resistant Staphylococcus aureus ATCC 33592 after 18 to 24 hrs by alamar blue assay; assay type: functional; conditions: Staphylococcus aureus, ATCC 33592; read-out: MIC; how it was run: as §3
# [10] = test system: Serratia marcescens; assay: Antimicrobial activity against Serratia marcescens ATCC 14756 after 18 to 24 hrs by alamar blue assay; assay type: functional; conditions: Serratia marcescens, ATCC 14756; read-out: MIC; how it was run: as §1
# [11] = test system: Escherichia coli; assay: Antimicrobial activity against Escherichia coli ATCC […] after 18 to 24 hrs by alamar blue assay; assay type: functional; conditions: Escherichia coli; read-out: MIC; how it was run: as §1
# [12] = Inhibition of transglycosylase assessed as inhibition of NBD- labelled lipid II polymerization at 100 uM; how it was run: as §2
# [13] = test system: Pseudomonas aeruginosa; assay: Antimicrobial activity against Pseudomonas aeruginosa ATCC 25619 after 18 to 24 hrs by alamar blue assay; assay type: functional; conditions: Pseudomonas aeruginosa, ATCC 25619; read-out: MIC; how it was run: as §1
# [14] = test system: Staphylococcus aureus; assay: Antimicrobial activity against methicillin-resistant Staphylococcus aureus isolate NTUH4722 after 18 to 24 hrs by alamar blue assay; assay type: functional; how it was run: as §3
SMILES,MIC [1] [µg/mL],MIC [2] [µg/mL],IC90 [3] [µM],MIC [4] [µg/mL],MIC [5] [µg/mL],MIC [6] [µg/mL],MIC [7] [µg/mL],inhibition [8] [%],MIC [9] [µg/mL],MIC [10] [µg/mL],MIC [11] [µg/mL],inhibition [12] [%],MIC [13] [µg/mL],MIC [14] [µg/mL]
O=C(Nc1cc(Cl)ccc1Oc1ccccc1)c1cc(Br)cc(Br)c1O,16,< 0.03,50,0.5,0.5,16,0.5,97,0.25,16,8,100,16,0.5
C(=C\c1nc([P+](c2ccccc2)(c2ccccc2)c2ccccc2)c(N2CCCCCC2)o1)/c1ccccc1,–,–,–,–,–,–,–,97,–,–,–,0,–,–
CCN(CC)c1cc(C)c2cc(NC(=O)c3ccc([N+](=O)[O-])o3)ccc2n1,32,0.06,–,> 4,2,12,0.5,90,> 4,32,256,0,128,> 4
COc1cccc(-c2coc3c(C)c4oc(=O)c(CCC(=O)O)c(C)c4cc23)c1,> 256,> 64,–,2.5,2.5,> 256,1,90,2.5,> 256,> 256,0,> 256,2.5
CCn1cc(C(=O)O)c(=O)c2cc(F)c(N3CCN(C(=O)c4cccc(C)c4)CC3)cc21,–,–,–,–,–,–,–,93,–,–,–,0,–,–
Cc1ccc(Nc2nc3nonc3nc2Nc2cccc(C(F)(F)F)c2)cc1Cl,–,–,–,–,–,–,–,90,–,–,–,0,–,–
O=C(Nc1ccc(Cl)c(Cl)c1)c1cc(Cl)ccc1NS(=O)(=O)c1ccc(Cl)cc1,> 256,< 0.03,–,0.25,0.25,> 256,> 64,98,0.25,> 256,> 256,0,> 256,0.25
Cc1ccc(-c2cc(C(=O)Oc3cccc(C)c3)no2)cc1,–,–,–,–,–,–,–,96,–,–,–,0,–,–
Cc1c(CCC(=O)O)c(=O)oc2c(C)c3occ(-c4ccc(Cl)cc4)c3cc12,> 256,> 64,–,2.5,2.5,> 256,1,97,1.25,> 256,> 256,0,> 256,2.5
"O=C(Nc1ccc(Cl)c(Cl)c1)c1cc(Cl)cc(Cl)c1O [3,3',4',5-TETRACHLOROSALICYLANILIDE]",16,< 0.03,–,1,0.25,16,0.5,90,1,16,8,0,16,1
O=C(c1ccc(Cl)cc1)c1cc(NC(=O)c2cc(Cl)cc(Br)c2O)c(Cl)cc1Cl,16,< 0.03,100,0.25,0.25,16,0.5,92,0.25,16,8,90,16,0.25
O=C(Nc1cccc2cccnc12)c1ccc([N+](=O)[O-])o1,32,0.06,–,2,2,12,0.5,90,2,32,256,0,128,2
